The list is not random: actives were taken first. Their share in the collection is about 1.5%.
CXCR6 inh = inhibitors of human CXCR6 receptor. O00574. CHO-K1 PathHunter CXCR6 beta-arrestin, luminescence. inhibition, % at 20 µM. hit rate 0.36% among 360,000; in the data active means inhibition above about 34%, passing the limit was not always enough;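 further: antagonist mode with CXCL16 agonist at 10 nM final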
Target sequence (O00574 whole entry, looked up): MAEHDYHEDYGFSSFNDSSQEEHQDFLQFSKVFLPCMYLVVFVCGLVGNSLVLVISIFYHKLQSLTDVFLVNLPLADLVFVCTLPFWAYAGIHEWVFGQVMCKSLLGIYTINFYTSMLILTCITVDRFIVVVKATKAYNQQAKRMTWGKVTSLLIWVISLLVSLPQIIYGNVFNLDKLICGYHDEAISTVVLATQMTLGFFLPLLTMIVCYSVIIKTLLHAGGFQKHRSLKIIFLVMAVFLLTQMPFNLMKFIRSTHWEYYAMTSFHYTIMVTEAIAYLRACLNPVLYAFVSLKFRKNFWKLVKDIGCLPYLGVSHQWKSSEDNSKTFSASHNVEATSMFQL
APJ antagonist = antagonists of human APJ apelin receptor. inhibition, % at 20 µM. P35414. AID 2521. CHO-K1 APJ beta-arrestin complementation, luminescence. hit rate 0.32% among 330,000;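 active means inhibition above about 40% at 20 µM, limit read from the data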;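 further: cells challenged with 10 nM apelin-13 agonist together with compound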
Target sequence (P35414 whole entry, looked up): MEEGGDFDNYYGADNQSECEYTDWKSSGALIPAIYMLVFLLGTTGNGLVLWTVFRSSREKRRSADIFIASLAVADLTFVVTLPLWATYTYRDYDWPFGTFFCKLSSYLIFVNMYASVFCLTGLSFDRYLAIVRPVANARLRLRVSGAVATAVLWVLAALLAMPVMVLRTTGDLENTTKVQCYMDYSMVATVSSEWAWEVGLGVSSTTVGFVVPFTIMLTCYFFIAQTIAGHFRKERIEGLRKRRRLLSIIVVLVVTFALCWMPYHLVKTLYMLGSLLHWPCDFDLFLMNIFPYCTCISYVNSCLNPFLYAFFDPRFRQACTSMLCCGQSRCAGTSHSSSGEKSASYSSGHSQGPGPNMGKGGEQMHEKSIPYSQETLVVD
APJ agonist = activates the human apelin receptor APJ; P35414; CHO-K1 APJ PathHunter beta-arrestin, luminescence; 0% DMSO wells, 100% apelin; activation, % at 20 µM; hit rate 0.11% among 330,000; AID 2520;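 active means activation more than six SD over the plate average, tested at 20 µM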
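Material: engineered CHO-K1 APJ arrestin reporter cells; amount: 1000 CHO-K1 reporter cells seeded per well; incubation: compound stimulation 90 min at 25 °C, detection 60 min; signal: luminescent beta-gal fragment complementation, chemiluminescent substrate; read-out basis: APJ agonist activity; controls: DMSO-only wells as negative, 10 nM Apelin-13 as positive control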
EBI2 block = EBI2 (human) antagonism | AID 651636 | inhibition, % at 5 µM | EBI2 beta-arrestin recruitment, luminescence, 7a,25-OHC stimulated | P32249 | hit rate 0.81% among 360,000; in the data active means inhibition above about 38%;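 further: enzyme fragment complementation signal reports receptor beta-arrestin coupling in cells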
CCR6 antagonist = CCR6 (human) receptor antagonism; P51684; CHO-K1 CCR6 PathHunter beta-arrestin, luminescence, CCL20-stimulated; inhibition, % at 20 µM; hit rate 0.49% among 340,000; AID 493098;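 active means compounds whose inhibition of the agonist-driven luminescence signal at 20 µM reaches about 50%, limit read from the data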;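 further: cells stimulated with CCL20 at 14 nM final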
APJ antag confirm = confirmation of human APJ apelin receptor antagonists. hit rate 66% among 950. APJ beta-arrestin recruitment, luminescence, antagonist mode. AID 2766. shares compounds with APJ antagonist. inhibition, % at 20 µM; in the data active means inhibition above about 50%
Each line names hits and unclear results; the compound was inactive in the other large screens (follow-up assays come after a bar, where shown).

O=c1c2oc3ccccc3c2ncn1Cc1ccccc1Cl	none
CC(NC(=O)COc1ccccc1)C(=O)OCC(=O)c1cc2ccccc2o1 (stereo unspecified)	CXCR6 inh 44, APJ antagonist 55, CCR6 antagonist 89 | APJ antag confirm 116
Oc1c(N=Nc2ccccn2)ccc2ccccc12	APJ antagonist 68, CCR6 antagonist 50 | APJ antag confirm 113
CC(=O)N1CCC2(CC1)CC(=O)c1cc(OCC(=O)N3CCCC3)ccc1O2	none
COc1ccccc1N(CC(=O)NCCSCc1ccc(C)cc1)S(=O)(=O)c1ccccc1	none
O=C(NC(=S)Nc1cccc(Cl)c1N1CCCCC1)c1ccc2c(c1)OCCO2	APJ antagonist 44.5 | APJ antag confirm inactive
COc1ccccc1N(CC(=O)NCCSc1ccccc1)S(C)(=O)=O	none
CCOc1cc(/C=N/NC(=O)CN2CCOCC2)ccc1OCc1ccccc1	none
CC(C)NC(=O)C(c1ccc(F)cc1)N(Cc1ccco1)C(=O)CCC(=O)Nc1ccccn1 (stereo unspecified)	none
CCN1/C(=C/c2ccc3cc(C)ccc3[n+]2CC)Sc2ccc3sccc3c21	APJ antagonist 40 | APJ antag confirm 56
COc1ccc(CCCNC(=O)C2Cc3c(-c4ccc5c(c4)OCO5)ccnc3O2)cc1 (stereo unspecified)	none (no result: APJ antagonist, APJ agonist, CCR6 antagonist)
CCOC1=C2CN(S(=O)(=O)c3ccc(C)cc3)[C@@H](c3cccs3)C[C@H]2[C@H]2C(=O)N(c3ccccc3)C(=O)[C@H]2C1	none (no result: APJ antagonist, APJ agonist, CCR6 antagonist)
Cc1ccc(C(C#N)c2ccc3c(C(F)(F)F)cc(C(F)(F)F)nc3n2)cc1 (stereo unspecified)	APJ antagonist 49.1, CCR6 antagonist 53.6 | APJ antag confirm 79.7
CCCCCc1c(CC)ncn1CCc1ccccc1OC	none (no result: APJ antagonist, APJ agonist, CCR6 antagonist)
CCOC(=O)c1c(C)nc2sc(C(=O)Nc3ccc(C(C)=O)cc3)c(N)c2c1-c1ccc(OC)cc1	APJ antagonist 51 | APJ antag confirm inactive
C[C@@H](NC(=O)c1nc[nH]c1C(=O)N[C@H](C)c1ccccc1)c1ccccc1	none
CCOc1ccc2nc(COC(=O)c3cccs3)c(C(C)=O)[n+]([O-])c2c1	none
O=C(CN1C(=O)C2C3CCC(C3)C2C1=O)OCC(=O)c1cccc([N+](=O)[O-])c1 (stereo unspecified)	APJ antagonist 61, CCR6 antagonist 62 | APJ antag confirm 89
Cc1cccc(C)c1NC(=O)C(c1ccnc2ccccc12)n1c(=O)c(-c2ccco2)nc2ccccc21 (stereo unspecified)	none (no result: CXCR6 inh, APJ antagonist, APJ agonist, CCR6 antagonist)
Nc1nc(-c2ccc(Cl)cc2)c(N=Nc2ccc(S(=O)(=O)N3CCOCC3)cc2)s1	CXCR6 inh 51, APJ antagonist 49, CCR6 antagonist 71 | APJ antag confirm 89
COc1ccc(CCn2c(=N)c(C(=O)NC3CCCC3)cc3c(=O)n4cccc(C)c4nc32)cc1	APJ antagonist 46 | APJ antag confirm inactive
CC1Cc2nc(SCC(=O)Nc3nc4ccccc4s3)n(C)c(=O)c2S1 (stereo unspecified)	none
CC(C)(C)OC(=O)N1CCC[C@H]1c1nnc(SCC(=O)Nc2ccc(Br)cc2)o1	CXCR6 inh 36, APJ antagonist 55 | APJ antag confirm 72
Cc1ccc(CNS(=O)(=O)c2ccc(-n3cccn3)cc2)cc1	none (no result: APJ antagonist, APJ agonist, CCR6 antagonist)
Cc1c(NC(=O)CCCCCN2C(=O)C3C4C=CC(C4)C3C2=O)c(=O)n(-c2ccccc2)n1C (stereo unspecified)	none
COc1ccc(Cl)cc1C(=O)NNC(=S)NC(=O)c1ccc(F)c(F)c1	APJ antagonist 40 | APJ antag confirm inactive
COc1ccc(C(=O)CNc2cccc(F)c2)cc1	APJ antagonist 45, CCR6 antagonist 60 | APJ antag confirm 95
O=C1C2C3C=CC(C3)C2C(=O)N1/N=C/c1cc(Br)cc([N+](=O)[O-])c1O (stereo unspecified)	APJ antagonist 42.0, CCR6 antagonist 54.3 | APJ antag confirm 52.3
Cc1cc(C)c2nc3sc(C(=O)N4CCOCC4)c(N)c3cc2c1	APJ antagonist 44 | APJ antag confirm inactive
COc1ccc(C)cc1NS(=O)(=O)c1ccc(NC(=O)CN(c2cc([N+](=O)[O-])ccc2C)S(C)(=O)=O)cc1	none
O=c1c2cc(Br)ccc2[nH]c(=S)n1Cc1ccccc1	none
CCOc1ccc(-c2c(C(=O)N/N=C/c3cccc(Br)c3)nnn2-c2nonc2N)cc1	APJ antagonist 45 | APJ antag confirm inactive
Cc1ccc(-c2csc3nc(C)n(N)c(=O)c23)o1	none
O=S(=O)(Nc1cccc2cccnc12)c1ccc(S(=O)(=O)N2CCCC2)cc1	APJ antagonist 67.7 | APJ antag confirm inactive
CN(C)Cc1csc(Nc2ccc(C(=O)c3ccccc3)cc2)n1	none (no result: APJ antagonist, APJ agonist, CCR6 antagonist)
COc1cccc(CNc2nc(NC(C)C)nc3ccsc23)c1	none (no result: APJ antagonist, APJ agonist, CCR6 antagonist)
O=C(Nc1cc(Cl)ccc1N1CCCC1)C1=NN(c2ccccc2)C(=O)CC1	none
CC1CC(O)C2C3(C)CCCC2(COC3=O)C12CCC1(CCOC1=O)O2 (stereo unspecified)	none (no result: APJ antagonist, APJ agonist, CCR6 antagonist)
Cc1ccc(NC(=S)NNc2ncc(C(F)(F)F)cc2Cl)c(C)c1	CXCR6 inh 65, APJ antagonist 53, CCR6 antagonist 81 | APJ antag confirm inactive
O=C(COC(=O)c1ccccc1F)c1ccc(-n2nncc2-c2ccco2)cc1	APJ antagonist 41 | APJ antag confirm inactive
O=C(O)C1CCN(S(=O)(=O)c2ccc(N3CCC(O)CC3)c([N+](=O)[O-])c2)CC1	none
O=C1Nc2ccc(Br)cc2C1=Nc1ccc(-c2nnc3n2CCCCC3)cc1	APJ antagonist 49 (no result: CXCR6 inh, EBI2 block, CCR6 antagonist) | APJ antag confirm 126
O=C(Nc1cccc(Cl)c1N1CCCCC1)c1ccc2c(c1)OCCO2	none
Cc1ccc(S(=O)(=O)Nc2cccc3cccnc23)cc1	CXCR6 inh 70, APJ antagonist 76, CCR6 antagonist 86 | APJ antag confirm 96
CN1CCCC(C)(C(=O)Nc2ccc3scnc3c2)C1 (stereo unspecified)	none (no result: APJ antagonist, APJ agonist, CCR6 antagonist)
COc1ccccc1S(=O)(=O)N(C)C[C@@H]1OCc2cnnn2CCCC(=O)N([C@H](C)CO)C[C@H]1C	none (no result: APJ antagonist, APJ agonist, CCR6 antagonist)
O=C(O)c1ccc(N=N/C(=N\Nc2ccc(C(=O)O)cc2)c2ccccc2)cc1	APJ antagonist 54.9 | APJ antag confirm 84.1
COc1cc(/C=C2\SC(=S)N(NC(=O)c3ccc(O)cc3)C2=O)ccc1O	CXCR6 inh 42, APJ antagonist 56, CCR6 antagonist 59 | APJ antag confirm 92
CN(C)S(=O)(=O)n1cc(/C=C(\NC(=O)c2ccccc2Cl)C(=O)N2CCOCC2)c2ccccc21	APJ antagonist 50 | APJ antag confirm inactive
CCCCCCCCCCCCCCCC(O)C(N)CO (stereo unspecified)	APJ antagonist 41 | APJ antag confirm inactive
COc1cc(NS(=O)(=O)c2ccc(C)cc2)c2ncccc2c1	APJ antagonist 72, EBI2 block 75 | APJ antag confirm 63
COc1ccccc1Cc1c(-c2ccc(OC)c(OC)c2)nc2cc(C)c(Br)c(C)n12	none (no result: APJ antagonist, APJ agonist, CCR6 antagonist)
COC(=O)[C@]12CCCCC=C1N(Cc1cccc3ccccc13)C(=O)[C@H](CC(=O)NCc1cccs1)C2	none (no result: APJ antagonist, APJ agonist, CCR6 antagonist)
CC(C)(O)c1ccc2c(c1)CCC1C(C)(C(=O)O)CCCC21C (stereo unspecified)	none
COc1ccccc1NCC(=O)c1ccc(Cl)cc1	APJ antagonist 72, CCR6 antagonist 71 | APJ antag confirm 110
COc1ccc(S(=O)(=O)N2CCN(C(=O)CCC3CCCC3)CC2)cc1	none
O=C(NNc1ncc(C(F)(F)F)cc1Cl)c1c(Cl)cccc1Cl	none | APJ antag confirm 65
O=C(/C=C/c1ccccc1O)c1ccco1	none
Oc1csc(Cc2nc(-c3ccc(-c4ccccc4)cc3)cs2)n1	none
